# Assay outcomes deposited in PubChem by several laboratories.
# The list is not random: actives were taken first. Their share in the collection is about 2.1%.
# UCH37 inh = blocks the human deubiquitinase UCH37; Q9Y5K5; purified proteasome/UCH37, Ub-AMC cleavage fluorescence; actives 0.33% (n = 330,000); inhibition, % (concentration not given with the values); AID 588478;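 active = mean inhibition over replicate wells above about 20%, limit read from the data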
#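 Test system – human UCH37 enzyme supplied as purified proteasome complex · Incubation – 30 min preincubation with enzyme, 25 min cleavage at room temperature · Detection – AMC fluorescence from Ub-AMC cleavage, excitation 355 nm, emission 460 nm · Benchmarks – no-proteasome wells (full inhibition) and compound-free wells (no inhibition)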
# H9c2 protect = modulators protecting cardiomyocytes from myocardial damage; H9c2 cardiomyocytes, H2O2 injury protection, ATPLite, 2 h; protection from H2O2 cell death, % at 20 µM; actives 0.63% (n = 360,000);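 active = compounds giving at least 50% protection of heart cells from peroxide-induced death in the single-dose screen, raw or plate-pattern-corrected value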
# PfGluPho inh = PfG6PD (Plasmodium falciparum) enzyme inhibition | actives 0.78% (n = 350,000) | AID 504690 | inhibition, % at 20 µM | PfGluPho enzyme, NADPH resazurin-diaphorase fluorescence;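 active = inhibition reaching at least a set limit at 20 µM in the primary screen, cut at about 59% in these data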
# HKDC1 inh = inhibitors of human hexokinase HKDC1 | recombinant HKDC1, G6PDH/diaphorase resazurin coupled fluorescence | Q2TB90 | inhibition, % at 20 µM | actives 0.16% (n = 340,000) | AID 493160;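 active = inhibition above about 35% when tested at 20 µM, limit read from the data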
#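 Assay system: in-house recombinant HK5 (HKDC1) enzyme. Input: HKDC1 at 5 µg/mL. Medium: Tris pH 8.0 buffer with MgCl2, Tween-20, BSA, BME. Dosing: single 20 µM dose. Schedule: 90 min reaction incubation at room temperature, dark. Signal: resazurin-to-resorufin fluorescence via G6PDH and diaphorase coupling, 525/613 nm. Controls: DMSO-enzyme wells negative, buffer-substituted wells positive.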
# Beta2AR agonist = activates human beta-2 adrenergic receptor causing internalization; response, % (test concentration not listed); P07550; AID 504454; actives 0.43% (n = 340,000); Am2.2-beta2AR cells, FAP receptor internalization, flow cytometry;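 active = response above a set limit, near 3 SD of response in nonfluorescent compounds, cut at about 42% in these data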
# aDG glyco up = alpha-DG glycosylation activation; AID 624168; activation, % at 10 µM; actives 0.22% (n = 360,000); Pro5-aDG cells, alpha-DG glycosylation AlphaScreen (IIH6); 0% Pro5, 100% B10-LARGE cell signal;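 active = activation of at least 8% versus controls, or a plate z-score of at least 8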;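 note: Pro5 are CHO cells carrying HIG-tagged alpha-DG that lacks glycosylation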
# Numbers stand for hits; n = inactive; x = no result given.
SMILES,UCH37 inh,H9c2 protect,PfGluPho inh,HKDC1 inh,Beta2AR agonist,aDG glyco up
O=C(Cn1ncc(Cl)c(Cl)c1=O)NC1CCCCC1,n,n,n,n,n,n
Cc1ccc2nc(C)c(=NO)c(C)nc2c1,n,x,x,x,x,x
COc1ccc(OCC(=O)NN=Cc2cccn2-c2cccc(C(=O)O)c2)cc1,n,x,x,x,x,x
O=C(Nc1ccc2oc(=O)ccc2c1)c1ccc(-c2cccc(Cl)c2)o1,n,n,n,n,45,n
COc1cccc(-c2c(C(=O)NN=C(C)COc3ccccc3)nnn2-c2nonc2N)c1,n,x,x,x,x,x
Cc1nnc2ccc(-c3cccc(NC(=O)c4ccc(Cl)nc4)c3)nn12,n,63,n,n,n,n
COc1ccc2[nH]c(=O)c(CNc3ccccc3OC)cc2c1,n,n,69.2,n,n,n
COc1cc(NC(=O)CC(C)=NNC(=O)Cc2ccccc2)c(OC)cc1Cl,n,x,x,x,x,x
COC(=O)C=c1sc(=C(C#N)C(=O)N2CCOCC2)n(-c2ccccc2)c1=O,n,x,x,x,x,x
CCN1CCN(C=Nc2nc3c(s2)CCCC3)CC1,n,x,x,x,x,x
CCOC(=O)c1c(C(F)(F)F)cc(-c2ccc(F)cc2)nc1C,n,n,n,n,n,n
C=CCn1c(CNc2ccccc2)nnc1SCC(=O)N/N=C/c1ccc(O)cc1O,x,85,n,n,n,n
Cn1c(/N=C/c2c(O)ccc3ccccc23)nc2ccccc21,x,n,75.7,53.7,n,n
O=C(/C=C/c1cccc(Cl)c1)c1ccc([N+](=O)[O-])o1,n,n,97,61,66,n
Cc1ccc(NC2=C(Cl)C(=O)c3ccccc3C2=O)cc1,n,n,n,n,n,n
COC(=O)CCS(=O)(=O)c1nc(-c2ccccc2)cc(C(F)(F)F)n1,n,n,n,n,97,n
CC(CC(=O)Nc1ccc(N(C)C)cc1)=NNC(=O)c1cnccn1,n,x,x,x,x,x
O=C(CSc1ccccc1)N/N=C/c1ccccc1O,x,51,n,n,n,n
O=C1Nc2ccccc2Nc2ccccc21,n,n,n,n,n,n
O=C(OCC(=O)N1CCCCCC1)c1n[nH]c(=O)c2ccccc12,n,51,n,n,n,n
Cn1c(SCC(=O)N/N=C/C=C\c2ccco2)nc2ccccc21,x,n,62,n,n,n
O=C1C2C3CCCC3=C3CCCC3C2C(=O)N1c1cccc(Cl)c1 (stereo not given),n,n,n,n,n,n
COc1cc(-c2cnc3c(NC=O)cc(-c4cccc(C(F)(F)F)c4)cn23)cc(OC)c1OC,x,n,x,x,x,n
CC(=O)NC(c1cc(F)c2cccnc2c1O)C1CC1 (stereo not given),n,55,n,n,n,n
COc1ccc(OC)c(Nc2nc(N)nc(-c3cc4ccccc4o3)n2)c1,n,56,n,n,n,n
SMILES,UCH37 inh,H9c2 protect,PfGluPho inh,HKDC1 inh,Beta2AR agonist,aDG glyco up
O=C(Nc1ccc2nc(-c3ccccc3)[nH]c2c1)c1ccco1,n,n,70,n,n,n
COc1ccc(OC)c(C2CC(=O)N3CN(c4cccc(Cl)c4C)CSC3=C2C#N)c1 (stereo not given),n,n,83.0,n,n,n
O=c1oc2c(O)c(O)cc3c(=O)oc4c(O)c(O)cc1c4c23,x,n,n,54,n,n
CC(CC(=O)Nc1ccc(C)c(Cl)c1)=NNC(=O)c1ccncc1,n,x,x,x,x,x
CC(=O)Nc1ccc(S(=O)(=O)Nc2cccc(-c3nc4cc(C)ccc4o3)c2)cc1,n,n,n,n,n,3.9
O=C(c1cc(-c2ccc(F)cc2)nc2ccccc12)N1CCC1,n,n,n,n,n,n
O=C(NNC(=O)c1ncc(Cl)c(Cl)c1Cl)c1ccc(F)cc1,n,77.7,n,n,n,n
CON=Cc1ccc(Oc2ccc([N+](=O)[O-])cc2[N+](=O)[O-])c(OC)c1,n,x,x,x,x,x
Cc1ccc(S(=O)(=O)N=C(Sc2ccccc2C(=O)O)c2ccccc2)cc1,n,x,x,x,x,x
O=C(N/N=C/c1cc([N+](=O)[O-])ccc1O)C(O)(c1ccccc1)c1ccccc1,x,61,n,n,n,n
COc1ccc(C=Nn2cnnc2SCc2ccccc2)cc1,n,x,x,x,x,x
O=C(NN=Cc1cccnc1)c1cc(Br)ccc1O,n,x,x,x,x,x
COc1cccc(C=NNc2nc3ccccc3[nH]2)c1O,n,x,x,x,x,x
COc1cccc(C(=O)NCC(=O)NN=Cc2ccc(OC(=O)c3cccs3)c(OC)c2)c1,n,x,x,x,x,x
O=C(N/N=C/c1ccc(OC(=O)c2ccccc2Cl)cc1)c1cc(O)cc(O)c1,x,54,n,n,n,n
O=C(CCc1nc2ccccc2c(=O)[nH]1)NCC(=O)Nc1ccc(F)c(F)c1,n,59,n,n,n,n
CCOC(=O)c1ccc(-c2ccc(C=NNC(=O)c3cncc(Br)c3)o2)cc1,n,x,x,x,x,x
O=C(NC(C(=O)NN=Cc1ccccc1)c1n[nH]c(=O)c2ccccc12)c1ccccc1 (stereo not given),n,x,x,x,x,x
O=C1NC[C@H](c2ccccc2)OC(=O)[C@H](Cc2ccc(F)cc2)C/C=C\C[C@H]1CC(=O)N(CCO)Cc1ccccc1,n,94,n,n,n,n
CCOc1ccc(S(=O)(=O)NN=C(C)Cc2ccc(OC)cc2)cc1,n,x,x,x,x,x
C=CCn1c(COc2ccccc2)nnc1SCC(=O)N/N=C/c1cc(Cl)ccc1O,x,86,n,n,n,n
COC(=O)/C=C\C(C#N)(C#N)N=Cc1ccc(OC)cc1,x,n,n,n,47,n
Cc1cc(OCC(=O)N2CCOCC2)cc2oc(=O)c3ccccc3c12,n,59,n,n,n,n
O=C(N/N=C/c1ccccn1)c1cc(-c2ccc(Cl)s2)[nH]n1,x,59,n,n,n,n
CCN1/C(=C/c2ccc3cc(C)ccc3[n+]2C)Sc2ccc3sccc3c21,n,n,65,n,n,n
SMILES,UCH37 inh,H9c2 protect,PfGluPho inh,HKDC1 inh,Beta2AR agonist,aDG glyco up
O=C(Nc1ccccc1)c1nc[nH]c1C(=O)NCCCCCCNC(=O)c1[nH]cnc1C(=O)Nc1ccccc1,n,96.8,n,n,n,n
N#Cc1ccc(OCC(=O)OCC(=O)c2ccc[nH]2)cc1,n,n,n,n,48.7,n
COc1cc2c(cc1OC)CN(CC(=O)Nc1ccccc1C#N)CC2,n,74.2,n,n,n,n
CN1CCN(c2ccc(NC(=O)c3sc4ccccc4c3Cl)cc2)CC1,n,n,n,n,n,n
COc1cc2oc3ccc(C#Cc4ccccn4)cc3c(=O)c2cc1OC,n,66,n,n,71,n
Cc1ccnc(N/C=C(/NC(=O)c2ccccc2)C(=O)NN=Cc2ccc(F)cc2)n1,n,x,x,x,x,x
